Screens (PubChem)
E-sel inducer: induces E-selectin expression in human endothelial cells | P16581 | HUVEC E-selectin immunofluorescence imaging; normalized: neutral wells 0, TNF-alpha wells 100 | activation, % at 7.58 µM | 0.37% of 260,000 active;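 active = mean E-selectin-positive cell signal at least 10% of the positive control, reached in at least 60% of replicates, without over 20% cell loss; inconclusive = no rule given, readout overlaps actives, possibly toxicity-flagged; inactive = the rest, including those meeting only one limit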
Target sequence (P16581 whole entry, looked up): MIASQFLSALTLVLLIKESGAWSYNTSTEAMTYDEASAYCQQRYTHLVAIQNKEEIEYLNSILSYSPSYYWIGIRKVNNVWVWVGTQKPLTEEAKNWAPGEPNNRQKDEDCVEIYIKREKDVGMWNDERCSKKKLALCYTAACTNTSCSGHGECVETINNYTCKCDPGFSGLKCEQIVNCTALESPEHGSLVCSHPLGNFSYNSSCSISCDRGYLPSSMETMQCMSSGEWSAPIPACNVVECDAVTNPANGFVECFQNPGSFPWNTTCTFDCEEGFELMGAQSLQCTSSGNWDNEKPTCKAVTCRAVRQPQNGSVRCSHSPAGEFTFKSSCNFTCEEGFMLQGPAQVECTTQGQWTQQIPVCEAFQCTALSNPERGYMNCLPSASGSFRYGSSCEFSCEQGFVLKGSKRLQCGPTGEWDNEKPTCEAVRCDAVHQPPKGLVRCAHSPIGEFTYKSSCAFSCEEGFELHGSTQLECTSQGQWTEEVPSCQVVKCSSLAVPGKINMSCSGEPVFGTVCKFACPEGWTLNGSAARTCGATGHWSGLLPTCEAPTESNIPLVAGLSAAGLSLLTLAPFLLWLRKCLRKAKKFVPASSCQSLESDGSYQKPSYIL
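Test system – human umbilical vein endothelial cells (HUVEC), E-selectin induction · Input – 3,000 HUVEC seeded per well · Buffer or medium – EGM-2, gelatin · Compound dosing – single-point compound dose · Detection – immunofluorescence imaging · Measure – percent E-selectin-positive cells · Controls – TNF-alpha high, DMSO low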
ERAP1 inh: ERAP1 (human) enzyme inhibition. inhibition, % at 10.7 µM. 0.15% of 340,000 active. recombinant ERAP1, Leu-AMC fluorescence, 60 min. Q9NZ08;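 active = mean replicate inhibition of at least 30%, or all replicates individually reaching that 30% level; inactive = mean below 30% and not every replicate reaching it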;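 note: 0% = neutral control wells and 100% = L-leucinethiol positive control wells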
FGF22 binding: FGF22 (human) thermal shift binding | 1.5% of 340,000 active | Q9HCT0 | AID 651658 | activity (Tm shift, normalised), % at 9.99 µM | recombinant FGF22 thermal shift, SYPRO orange fluorescence; percent of sucrose octasulfate shift, DMSO zero;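 active = mean Tm shift, scaled 0 neutral to 100 positive control, at about 1.3% or above, every replicate too, limit read from the data; inconclusive = no clear call, values can overlap the other calls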
CFTR F508del cor: correctors of CFTR F508del function in bronchial epithelial cells | AID 720511 | activity (quench increase), % at 7.58 µM | 0.36% of 350,000 active | CFBE cells, YFP halide quenching; stimulated with forskolin plus potentiator P3; % fluorescence drop versus neutral controls;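 active = mean added fluorescence quench of at least 8% versus neutral control, with both replicates also reaching 8%; inconclusive = only one of the mean or replicate conditions met; inactive = mean below 8% and not both replicates reaching 8%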;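 note: cells transiently co-express mutant CFTR-F508del with the halide-sensitive YFP; corrector assay measuring rescue of mutant channel to the surface after 24 h compound exposure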
DENV2 CPE: inhibitors of DENV2 cytopathic effect; DENV2-infected cells, cytopathic effect rescue, plate reader; CPE inhibition, % at 9.99 µM; 1.7% of 350,000 active; AID 651640; in the data active = CPE inhibition above about 20%, passing the limit was not always enough; inconclusive = no clear call, values can overlap the other calls; tested in BHK-21 cells;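 note: 0% = median of neutral control wells and 100% = median of positive control wells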
* hit, by the source's call; u = inconclusive; x = no result given. Shown are actives, neighbours in structure and some others; about 3.7% of the full set was active somewhere.

SMILES	E-sel inducer	ERAP1 inh	FGF22 binding	CFTR F508del cor	DENV2 CPE
CCOc1ccccc1C(=O)NCC(=O)NCCc1ccc(S(N)(=O)=O)cc1	-11	-2	0	0	-7
CNC[C@@H]1OCCCC[C@H](C)Oc2ccc(NC(=O)Nc3cccc4ccccc34)cc2C(=O)N([C@@H](C)CO)C[C@H]1C	x	x	x	-2	x
C[C@@H]1CN([C@H](C)CO)C(=O)CCCn2nncc2CO[C@@H]1CN(C)S(=O)(=O)c1ccc(Oc2ccccc2)cc1	0	3	0	4	-13
Cc1noc(C)c1S(=O)(=O)Nc1ccc2c(c1)C(=O)N([C@@H](C)CO)C[C@@H](C)[C@H](CN(C)C(=O)CCC(F)(F)F)OCCCC[C@H](C)O2	0	-3	0	-2	2
COc1ccc(S(=O)(=O)N2CCC(C(=O)NCCN3CCOCC3)CC2)cc1C	x	-1	0	-1	-3
O=C(O)C1CCN(c2nc(-c3ccccc3)c3cc(Br)ccc3n2)CC1	34*	-12	0	-1	1
O=C(Cc1ccccc1)N1CC2(C1)[C@@H](c1ccccc1)[C@H](CO)N2C(=O)Cc1ccccc1	0	0	0	-1	-7
COc1ccc(CCNC(=O)CN(c2cccc([N+](=O)[O-])c2)S(C)(=O)=O)cc1	3	-3	0	-1	8
Cc1cc(C)nc(N/N=C/c2ccccc2OCc2ccc(Br)cc2)n1	x	1	0	x	17
COc1ccc2c3c([nH]c2c1)[C@@H](CO)N(C(=O)C1CCC1)CC31CCN(C(=O)c2ccccn2)CC1	0	3	0	1	5
N#C[C@@H]1[C@H](c2ccc(C3=CCCCC3)cc2)[C@H](CO)N1S(=O)(=O)c1ccccc1	1	-3	0	0	3
C[C@H]1CN([C@@H](C)CO)C(=O)c2cccc(NS(=O)(=O)c3ccccc3)c2O[C@@H]1CN(C)Cc1ccc(C(=O)O)cc1	0	-2	0	0	31*
CCOC(=O)C1(CCOC)CCN(C2C3CC4CC(C3)CC2C4)CC1 (stereo unspecified)	0	-1	43*	0	4
CN(C)C(=O)c1ccc(-c2ccc3c(c2)[C@H]2[C@H](CCN2C(=O)c2ccccn2)[C@H](CO)N3)cc1	0	x	0	-1	26*
CCOc1ncccc1C(=O)Nc1nnc(C2CC2)s1	x	-2	44*	2	1
CO[C@H]1CN(C)C(=O)c2cc(NC(C)=O)ccc2OC[C@@H](C)N(C(=O)Cc2cccnc2)C[C@H]1C	0	2	0	-2	-11
C/C(=N\NC(=O)c1ccc(NS(=O)(=O)c2cccs2)cc1)c1ccc2c(c1)OCO2	5	-1	0	-1	-5
COc1ccc(-c2noc(CN3CCC(Cc4ccccc4)CC3)n2)cc1	x	1	0	0	x
C[C@@H]1CN([C@H](C)CO)S(=O)(=O)c2ccc(C3=CCCCC3)cc2O[C@H]1CN(C)Cc1ccccc1F	x	0	0	3	9
Cc1ccc(S(=O)(=O)N2CC[C@@H]3[C@H](CO)Nc4ccc(-c5ccc(C#N)cc5)cc4[C@@H]32)cc1	1	x	0	-2	-12
CC(C)CN(C[C@@H]1N[C@@H](CO)[C@@H]1c1ccccc1)C(=O)CN(C)C	0	-3	0	2	40*
C[C@H](CO)N1C[C@H](C)[C@H](CN(C)S(=O)(=O)c2ccc(F)cc2)Oc2ccc(NS(=O)(=O)c3ccccc3)cc2CC1=O	3	x	0	0	-4
O=C(NCc1ccco1)C1CCCN1C(=O)Nc1cccc(Cl)c1 (stereo unspecified)	-1	1	43*	-2	0
CC(C)NC(=O)Nc1cccc2c1O[C@@H](CN(C)Cc1ccc(C(=O)Nc3ccccc3N)cc1)[C@@H](C)CN([C@@H](C)CO)C2=O	-3	2	0	2	-4
C[C@@H]1CN([C@@H](C)CO)C(=O)c2cccc(NC(=O)Nc3ccccc3)c2O[C@H]1CN(C)C(=O)Nc1ccc2c(c1)OCO2	0	-2	-1	-1	10
SMILES	E-sel inducer	ERAP1 inh	FGF22 binding	CFTR F508del cor	DENV2 CPE
O=C(CCCn1c(=S)[nH]c2cc3c(cc2c1=O)OCO3)NCCc1ccc(Cl)cc1	0	-1	43*	0	4
CCS(=O)(=O)NCC[C@H]1CC[C@H](NC(=O)C2CC2)[C@@H](CO)O1	-1	-3	x	2	7
CCCC#Cc1ccc2c(c1)O[C@@H](CN(C)CC1CCCC1)[C@H](C)CN([C@H](C)CO)S2(=O)=O	0	0	0	0	60*
O=C(C1CC1)N1CC2(C1)[C@H](c1ccccc1)[C@@H](CO)N2Cc1nccs1	0	1	1	1	37*
CCOc1ccccc1NC(=O)CCS(=O)(=O)c1ccc(OC)cc1	x	3	44*	0	7
C[C@@H]1CN([C@@H](C)CO)C(=O)c2cc(NS(=O)(=O)c3ccc(F)cc3)ccc2O[C@@H]1CN(C)S(=O)(=O)c1cccs1	-3	-4	-1	2	28*
COC(=O)CCC(=O)OC1(C)C(=O)C2=CN(Cc3ccccc3)C(c3ccc(OC)cc3)=CC2=C(Br)C1=O (stereo unspecified)	6	5	0	0	-1
COc1ccc(C2=NN(C(=O)CSc3nnc(C)n3C)C(c3ccco3)C2)cc1 (stereo unspecified)	x	4	43*	-2	3
CN(C)C(=O)c1ccc(NC(=O)c2ccc(-c3ccc(Cl)cc3)o2)cc1	0	-7	1.8*	2	-1
CO[C@H]1CN(C)C(=O)c2cc(NC(=O)c3ccc(Oc4ccccc4)cc3)ccc2OC[C@H](C)NC[C@H]1C	0	4	0	-4	-4
Cc1cccc(Cl)c1OCCN1CCCC1	x	1	0	-1	70*
O=Cc1ccccc1OCc1ccc2c(c1)OCO2	0	3	0	11*	2
C[C@H](CO)N1C[C@H](C)[C@@H](CN(C)S(=O)(=O)c2ccc(Cl)cc2)Oc2ccc(NC(=O)Nc3cccc4ccccc34)cc2CC1=O	0	-1	0	1	42*
O=C(NCCCCc1ccccc1)c1ccccc1Br	x	-2	0	0	2
COC(=O)c1ccc(NC(=O)C2CC3CCC2C3)cc1 (stereo unspecified)	0	x	0	-1	47*
O=C(C[C@@H]1C[C@@H]2c3cc(NS(=O)(=O)c4ccc(F)cc4)ccc3O[C@@H]2[C@H](CO)O1)NC1CCCCC1	0	6	0	0	1
CCn1c(C)[n+](Cc2ccccc2)c2ccc(C(=O)OC)cc21	x	12	43*	0	14
CCOC(=O)c1c[nH]n2c(=O)cc(C)nc12	0	x	0	-1	-4
C[C@H]1CCCCO[C@H](CN(C)C(=O)Nc2cccc3ccccc23)[C@@H](C)CN([C@@H](C)CO)C(=O)c2cc(NS(=O)(=O)c3ccc(F)cc3)ccc2O1	0	-5	x	-3	26*
Cc1noc(NS(=O)(=O)c2ccc(NC(=O)/C=C/c3ccc(C(C)C)cc3)cc2)c1C	0	3	1.4*	6	-1
Cn1c(CN2CCCC2)c(C#N)c2ccccc21	x	2	43*	1	0
